Reference: ChEMBL document CHEMBL5303300, “EUbOPEN Chemogenomics Library - Multiplex” (2023)
Values joined by “and” are separate entries in the source; they are usually repeats but may differ in a detail not shown here. Equal entries are not always repeated.

Legend:
Assay type in all cases: toxicity, cell-based
HEK-293T = assay: Multiplex assay against HEK293T; conditions: human, number of replicates 2
Method in brief: (§1)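 Cells stained live at seeding with Hoechst33342, BioTracker Green Microtubule Cytoskeleton Dye, MitoTracker Red and Annexin V Alexa Fluor 680 were imaged on a CQ1 microscope at 37°C and 5% CO2 after compound addition. Their classification by CellPathfinder machine-learning gating ran from Hoechst high-intensity objects versus normal cells, to healthy, pyknosed or fragmented nuclei among normal cells, to mitotic or apoptotic among pyknosed cells. Tubulin, mitochondrial-mass and membrane-permeability phenotypes are per cents of healthy-nucleus cells.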

Fibroblast = assay: Multiplex assay against human fibroblast; conditions: number of replicates 2; method in brief: as §1
U2OS = assay: Multiplex assay against U2OS; conditions: human, number of replicates 2; method in brief: as §1
[1] = 12 h, 1 µM, compound concentration 1 uM
[2] = 12 h, 10 µM, compound concentration 10 uM
[3] = 24 h, 1 µM, compound concentration 1 uM
[4] = 24 h, 10 µM, compound concentration 10 uM
[5] = 48 h, 1 µM, compound concentration 1 uM
[6] = 48 h, 10 µM, compound concentration 10 uM

CS(=O)(=O)c1ccc(C(=O)Nc2cccc(COc3ccc(Br)cc3CNCCO)c2)c(Cl)c1.O=CO
Population Apoptotic (%) (HEK-293T; [1]): 64% and 58%
Population Healthy Nuclei (%) (HEK-293T; [1]): 78% and 83%
Population Mitotic Cells (%) (HEK-293T; [1]): 35% and 41%
Total Cell Count (HEK-293T; [1]): 423 and 657
Population Apoptotic (%) (HEK-293T; [2]): 66%
Population Healthy Nuclei (%) (HEK-293T; [2]): 81% and 80%
Population Mitotic Cells (%) (HEK-293T; [2]): 33%
Total Cell Count (HEK-293T; [2]): 566 and 616
Population Apoptotic (%) (HEK-293T; [3]): 42% and 53%
Population Healthy Nuclei (%) (HEK-293T; [3]): 83% and 80%
Population Mitotic Cells (%) (HEK-293T; [3]): 57% and 46%
Total Cell Count (HEK-293T; [3]): 974 and 659
Population Apoptotic (%) (HEK-293T; [4]): 65% and 72%
Population Healthy Nuclei (%) (HEK-293T; [4]): 78% and 75%
Population Mitotic Cells (%) (HEK-293T; [4]): 34% and 28%
Total Cell Count (HEK-293T; [4]): 498 and 611
Population Apoptotic (%) (HEK-293T; [5]): 36% and 25%
Population Healthy Nuclei (%) (HEK-293T; [5]): 82% and 85%
Population Mitotic Cells (%) (HEK-293T; [5]): 63% and 75%
Total Cell Count (HEK-293T; [5]): 1468 and 2063
Population Apoptotic (%) (HEK-293T; [6]): 82%
Population Healthy Nuclei (%) (HEK-293T; [6]): 77% and 78%
Population Mitotic Cells (%) (HEK-293T; [6]): 36% and 17%
Total Cell Count (HEK-293T; [6]): 828 and 933
Population Apoptotic (%) (Fibroblast; [1]): 37% and 48%
Population Hoechst High Intensity Objects (%) (Fibroblast; [1]): 0%
Population Mitotic Cells (%) (Fibroblast; [1]): 62% and 51%
Total Cell Count (Fibroblast; [1]): 153 and 242
Population Apoptotic (%) (Fibroblast; [2]): 58% and 47%
Population Hoechst High Intensity Objects (%) (Fibroblast; [2]): 0%
Population Mitotic Cells (%) (Fibroblast; [2]): 41% and 52%
Population Pyknosed Nuclei (%) (Fibroblast; [2]): 28%
Total Cell Count (Fibroblast; [2]): 238 and 244
Population Apoptotic (%) (Fibroblast; [3]): 70% and 59%
Population Hoechst High Intensity Objects (%) (Fibroblast; [3]): 0%
Population Mitotic Cells (%) (Fibroblast; [3]): 30% and 40%
Population Pyknosed Nuclei (%) (Fibroblast; [3]): 20% and 18%
Total Cell Count (Fibroblast; [3]): 148 and 236
Population Apoptotic (%) (Fibroblast; [4]): 80% and 67%
Population Hoechst High Intensity Objects (%) (Fibroblast; [4]): 2% and 0%
Population Mitotic Cells (%) (Fibroblast; [4]): 20% and 32%
Population Pyknosed Nuclei (%) (Fibroblast; [4]): 28%
Total Cell Count (Fibroblast; [4]): 232 and 267
Population Apoptotic (%) (Fibroblast; [5]): 80% and 74%
Population Hoechst High Intensity Objects (%) (Fibroblast; [5]): 0%
Population Mitotic Cells (%) (Fibroblast; [5]): 19% and 25%
Population Pyknosed Nuclei (%) (Fibroblast; [5]): 16% and 15%
Total Cell Count (Fibroblast; [5]): 153 and 246
Population Apoptotic (%) (Fibroblast; [6]): 85% and 77%
Population Hoechst High Intensity Objects (%) (Fibroblast; [6]): 2% and 0%
Population Mitotic Cells (%) (Fibroblast; [6]): 22%
Total Cell Count (Fibroblast; [6]): 247 and 259
Population Apoptotic (%) (U2OS; [1]): 50% and 66%
Population Healthy Nuclei (%) (U2OS; [1]): 74% and 84%
Population Mitotic Cells (%) (U2OS; [1]): 50% and 33%
Population Apoptotic (%) (U2OS; [2]): 66% and 50%
Population Healthy Nuclei (%) (U2OS; [2]): 73%
Population Mitotic Cells (%) (U2OS; [2]): 33% and 50%
Population Apoptotic (%) (U2OS; [3]): 75% and 87%
Population Healthy Nuclei (%) (U2OS; [3]): 79% and 82%
Population Mitotic Cells (%) (U2OS; [3]): 25% and 12%
Population Pyknosed Nuclei (%) (U2OS; [3]): 15%
Population Apoptotic (%) (U2OS; [4]): 66% and 74%
Population Healthy Nuclei (%) (U2OS; [4]): 59% and 66%
Population Mitotic Cells (%) (U2OS; [4]): 33% and 25%
Population Pyknosed Nuclei (%) (U2OS; [4]): 34% and 27%
Population Apoptotic (%) (U2OS; [5]): 83%
Population Healthy Nuclei (%) (U2OS; [5]): 83% and 88%
Population Mitotic Cells (%) (U2OS; [5]): 36% and 16%
Population Pyknosed Nuclei (%) (U2OS; [5]): 9%
Population Apoptotic (%) (U2OS; [6]): 91% and 85%
Population Healthy Nuclei (%) (U2OS; [6]): 46% and 62%
Population Mitotic Cells (%) (U2OS; [6]): 8%
Population Pyknosed Nuclei (%) (U2OS; [6]): 45% and 27%
